Measurements collected from several papers.
Compare with care: the assays were run in different laboratories.
gag-pol integrase: Gag-Pol polyprotein, integrase (gag-pol, Human immunodeficiency virus 1, UniProt P12497)
PPARA: Peroxisome proliferator-activated receptor alpha (PPARA, Homo sapiens, UniProt Q07869)
ADRA1B: Alpha-1B adrenergic receptor (ADRA1B, Homo sapiens, UniProt P35368)
Drd2: D(2) dopamine receptor (Drd2, Rattus norvegicus, UniProt P61169)
CYP2D6: Cytochrome P450 2D6 (CYP2D6, Homo sapiens, UniProt P10635)
Tumor necrosis factor receptor superfamily member 9: Tumor necrosis factor receptor superfamily member 9 (Homo sapiens, UniProt Q07011)

| SMILES | target | assay | test system | setting | endpoint | result |
| --- | --- | --- | --- | --- | --- | --- |
| O=C(O)[C@H](Cc1ccc2ccccc2c1)NC(=O)C1(c2ccc(F)cc2)CCN(CCC(F)(F)F)CC1 | gag-pol integrase | enzyme activity, inhibitor, TR-FRET |  |  | IC50 | 206000 nM |
| O=C(O)CCC(c1ccccc1)(c1ccccc1)c1ccccc1 | Kinesin-like protein KIF11 (KIF11, Homo sapiens, UniProt P52732) | ATPase activity, inhibitor |  |  | IC50 | > 28000 nM |
| O=C(O)[C@H](Cc1ccccc1)NC(=O)C1(c2ccccc2)CCN(Cc2ccccc2)CC1 | gag-pol integrase | enzyme activity, inhibitor, TR-FRET |  |  | IC50 | 194000 nM |
| Cc1cc(SCc2sc(-c3ccc(C(F)(F)F)c(F)c3)nc2C)ccc1OCC(=O)O | PPARA | reporter gene, antagonist, luciferase |  |  | IC50 | 37400 nM |
| COCCCN1CCN(c2ccccc2OC)CC1 | ADRA1B | ligand displacement, radioligand |  |  | Ki | 240 nM |
| O=C(O)C(F)(OC(F)(F)C(F)(F)C(F)(F)F)C(F)(F)F (stereo not drawn) | PPARA | reporter gene, agonist, luciferase |  |  | EC50 | 2100 nM |
| CC(C)Oc1cccnc1N(C)C1CCN(Cc2ccc(I)cc2)CC1 | Drd2 | ligand displacement, radioligand |  | cell membranes | Ki | 85 nM |
| O=C(O)C(F)(F)C(F)(F)C(F)(F)C(F)(F)C(F)(F)C(F)(F)C(F)(F)F | PPARA | reporter gene, agonist, luciferase |  |  | EC50 | 9500 nM |
| CC(=O)N[C@@H](CC(C)C)C(=O)N[C@@H](CC(C)C)C(=O)N[C@@H](CC(C)C)C(=O)N[C@@H](CCCN=C(N)N)C(=O)N[C@H](C(=O)N[C@@H](CCCCN)C(=O)N[C@@H](CCCN=C(N)N)C(N)=O)C(C)C | Proprotein convertase subtilisin/kexin type 7 (Homo sapiens, UniProt Q16549) | enzyme activity, inhibitor |  |  | Ki | 1520 nM |
| CC(C)C[C@H](NC(=O)[C@H](Cc1ccccc1)NC(=O)[C@H](Cc1ccc(O)cc1)NC(=O)CNC(=O)[C@H](CCCCN)NC(=O)[C@H](CO)NC(=O)[C@H](CCC(N)=O)NC(=O)CNC(=O)[C@@H](NC(=O)[C@H](CO)NC(=O)[C@@H]1CCCN1C(=O)[C@H](CO)NC(=O)[C@H](CCC(N)=O)NC(=O)[C@H](Cc1ccc(O)cc1)NC(=O)[C@H](CCC(=O)O)NC(=O)[C@H](C)NC(=O)[C@H](CCCCN)NC(=O)[C@@H](N)Cc1ccccc1)C(C)C)C(=O)N[C@@H](Cc1ccccc1)C(=O)N[C@@H](CCCNC(=N)N)C(=O)N1CCC[C@H]1C(=O)N[C@@H](CCCNC(=N)N)C(=O)N[C@@H](CC(N)=O)C(N)=O | Neuromedin-U receptor 2 (NMUR2, Homo sapiens, UniProt Q9GZQ4) | inositol phosphate, agonist |  |  | EC50 | 0.24 nM |
| [Cd+2] | Protein phosphatase 1A (PPM1A, Homo sapiens, UniProt P35813, D38V) | enzyme activity, inhibitor, absorbance |  | pH 8 | Ki | 470 nM |
| c1ccc(-c2ncc(CN3CCN(c4ncccn4)CC3)[nH]2)cc1 | Drd2 | ligand displacement, radioligand |  | cell membranes | Ki | 817 nM |
| Cc1c(C2(c3ccc(C(F)(F)F)nc3)CC2)c[nH]c1C(=O)NC(C)c1c[nH]cn1 (stereo not drawn) | CYP2D6 | enzyme activity, inhibitor | human, liver microsomes |  | IC50 | 320 nM |
| CCCC[C@@H]1NC(=O)[C@H](Cc2ccc(O)cc2)NC(=O)[C@@H]2CCCN2C(=O)[C@H](CC(=O)O)NC(=O)[C@H](C)NC(=O)[C@H](Cc2ccccc2)NC(=O)[C@@H]2CSCCC(=O)N3CN(CN(C3)C(=O)CCSC[C@@H](C(=O)N[C@@H](CNC(=O)CCOCCOCCOCCOCCOCCn3cc(CCC(=O)N[C@H]4CSCCC(=O)N5CN6CN(C5)C(=O)CCSC[C@H](NC(=O)[C@@H](CC(=O)O)NC(=O)[C@H](Cc5cccc7ccccc57)NC(=O)[C@@H]5CCCN5C4=O)C(=O)N[C@@H](CCSC)C(=O)N[C@@H](CCCCNC(=N)N)C(=O)N[C@@H](CC(=O)O)C(=O)N[C@@H](Cc4c[nH]c5ccccc45)C(=O)N[C@@H](CO)C(=O)N[C@@H]([C@@H](C)O)C(=O)N4CCC[C@H]4C(=O)N4C[C@H](O)C[C@H]4C(=O)N[C@@H](Cc4c[nH]c5ccccc45)C(=O)N[C@H](C(N)=O)CSCCC6=O)nn3)C(N)=O)NC1=O)C(=O)CCSC[C@H](NC(C)=O)C(=O)N[C@@H](CC(C)(C)C)C(=O)N1CCC[C@H]1C(=O)N[C@@H](CCC(=O)O)C(=O)N[C@H](C)C(=O)N1CCC[C@H]1C(=O)N[C@@H](Cc1ccc(O)cc1)C(=O)N2 | Tumor necrosis factor receptor superfamily member 9 | binding, SPR |  |  | Kd | 3.4 nM |
| O=C(O)[C@H](Cc1ccccc1)NC(=O)C1(c2ccc(-c3ccccc3)cc2)CCN(CCC(F)(F)F)CC1 | gag-pol integrase | enzyme activity, inhibitor, TR-FRET |  |  | IC50 | 263000 nM |
| CCCC[C@@H]1NC(=O)[C@H](Cc2ccc(O)cc2)NC(=O)[C@@H]2CCCN2C(=O)[C@H](CC(=O)O)NC(=O)[C@H](C)NC(=O)[C@H](Cc2ccccc2)NC(=O)[C@@H]2CSCCC(=O)N3CN(CN(C3)C(=O)CCSC[C@@H](C(=O)N[C@@H](C)C(N)=O)NC1=O)C(=O)CCSC[C@H](NC(C)=O)C(=O)N[C@@H](CC(C)(C)C)C(=O)N1CCC[C@H]1C(=O)N[C@@H](CCC(=O)O)C(=O)N[C@H](CCCCNC(=O)CCc1cn(CCOCCOCCOCCOCCOCCC(=O)NCCCC[C@H]3NC(=O)[C@H](Cc4cccc5ccccc45)NC(=O)[C@@H]4CCCN4C(=O)CCSCCC(=O)N4CN5CN(C4)C(=O)CCSC[C@H](NC3=O)C(=O)N[C@@H](CCSC)C(=O)N[C@@H](CCCCNC(=N)N)C(=O)N[C@@H](CC(=O)O)C(=O)N[C@@H](Cc3c[nH]c4ccccc34)C(=O)N[C@@H](CO)C(=O)N[C@@H]([C@@H](C)O)C(=O)N3CCC[C@H]3C(=O)N3C[C@H](O)C[C@H]3C(=O)N[C@@H](Cc3c[nH]c4ccccc34)C(=O)N[C@H](C(N)=O)CSCCC5=O)nn1)C(=O)N1CCC[C@H]1C(=O)N[C@@H](Cc1ccc(O)cc1)C(=O)N2 | Tumor necrosis factor receptor superfamily member 9 | binding, SPR |  |  | Kd | 3.2 nM |
| Cc1c(Cc2ccc(C(F)(F)F)nc2)c[nH]c1C(=O)NC(C)c1cnn(C)c1 (stereo not drawn) | CYP2D6 | enzyme activity, inhibitor | human, liver microsomes |  | IC50 | 12700 nM |
| CCCC[C@@H]1NC(=O)[C@H](Cc2ccc(O)cc2)NC(=O)[C@@H]2CCCN2C(=O)[C@H](CC(=O)O)NC(=O)[C@H](C)NC(=O)[C@H](Cc2ccccc2)NC(=O)[C@@H]2CSCCC(=O)N3CN(CN(C3)C(=O)CCSC[C@@H](C(=O)N[C@@H](C)C(N)=O)NC1=O)C(=O)CCSC[C@H](NC(C)=O)C(=O)N[C@@H](CC(C)(C)C)C(=O)N1CCC[C@H]1C(=O)N[C@@H](CCC(=O)O)C(=O)N[C@H](CCCCNC(=O)CCc1cn(CCOCCOCCOCCOCCOCCC(=O)NCCCC[C@H]3NC(=O)[C@H](Cc4cccc5ccccc45)NC(=O)[C@@H]4CCCN4C(=O)[C@@H](NC(C)=O)CSCCC(=O)N4CN5CN(C4)C(=O)CCSC[C@H](NC3=O)C(=O)N[C@@H](CCSC)C(=O)N[C@@H](CCCCNC(=N)N)C(=O)N[C@@H](CCC(=O)O)C(=O)N[C@@H](Cc3c[nH]c4ccccc34)C(=O)N[C@@H](CO)C(=O)N[C@@H]([C@@H](C)O)C(=O)N3CCC[C@H]3C(=O)N3C[C@H](O)C[C@H]3C(=O)N[C@@H](Cc3c[nH]c4ccccc34)C(=O)N[C@H](C(N)=O)CSCCC5=O)nn1)C(=O)N1CCC[C@H]1C(=O)N[C@@H](Cc1ccc(O)cc1)C(=O)N2 | Tumor necrosis factor receptor superfamily member 9 | binding, SPR |  |  | Kd | 7.2 nM |
| O=S(=O)(O)C(F)(F)C(F)(F)OC(F)(C(F)(F)F)C(F)(F)OC(F)C(F)(F)F (stereo not drawn) | PPARA | reporter gene, agonist, luciferase |  |  | EC50 | 24000 nM |
| CC[C@H](C)[C@H](NC(=O)[C@H](CCCNC(=N)N)NC(=O)[C@H](CC(C)C)NC(=O)[C@@H](N)Cc1ccccc1)C(=O)N[C@@H](CCCNC(=N)N)C(=O)N1CCC[C@H]1C(=O)N[C@@H](CCCCN)C(=O)O | ADRA1B | cell-free assay, radioligand |  |  | Ki | 6900 nM |
| CCCC[C@@H]1NC(=O)[C@H](Cc2ccc(O)cc2)NC(=O)[C@@H]2CCCN2C(=O)[C@H](CC(=O)O)NC(=O)[C@H](C)NC(=O)[C@H](Cc2ccccc2)NC(=O)[C@@H]2CSCCC(=O)N3CN(CN(C3)C(=O)CCSC[C@H](NC(C)=O)C(=O)N[C@@H](CC(C)(C)C)C(=O)N3CCC[C@H]3C(=O)N[C@@H](CCC(=O)O)C(=O)N[C@H](CCCCNC(=O)CCc3cn(CCOCCOCCOCCOCCOCCC(=O)N[C@H]4CSCCC(=O)N5CN6CN(C5)C(=O)CCSC[C@H](NC(=O)[C@@H](CC(=O)O)NC(=O)[C@H](Cc5cccc7ccccc57)NC(=O)[C@@H]5CCCN5C4=O)C(=O)N[C@@H](CCSC)C(=O)N[C@@H](CCCCNC(=N)N)C(=O)N[C@@H](CC(=O)O)C(=O)N[C@@H](Cc4c[nH]c5ccccc45)C(=O)N[C@@H](CO)C(=O)N[C@@H]([C@@H](C)O)C(=O)N4CCC[C@H]4C(=O)N4C[C@H](O)C[C@H]4C(=O)N[C@@H](Cc4c[nH]c5ccccc45)C(=O)N[C@H](C(N)=O)CSCCC6=O)nn3)C(=O)N3CCC[C@H]3C(=O)N[C@@H](Cc3ccc(O)cc3)C(=O)N2)C(=O)CCSC[C@@H](C(N)=O)NC1=O | Tumor necrosis factor receptor superfamily member 9 | binding, SPR |  |  | Kd | 4.47 nM |
